Assay outcomes (PubChem BioAssay)
DNMT1 block: inhibitors of human DNMT1; P26358; AID 588458; 0.83% of 360,000 active; DNMT1 molecular beacon, Hinp1I cleavage, fluorescence; inhibition (reported as % activation of signal), % at 10 µM; in the data active means inhibition above about 50%
Scp1 inh: Scp-1 (human) phosphatase inhibition; Q9GZU7; Recombinant Scp1, phosphopeptide, malachite green phosphate absorbance; inhibition, % at 20 µM; 0.88% of 340,000 active;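 active means inhibition above about 50% at 20 µM, limit read from the data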;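 further: plate controls were DMSO wells with enzyme for no effect and wells lacking enzyme for full effect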
Target sequence (Q9GZU7 76-261 limits assumed): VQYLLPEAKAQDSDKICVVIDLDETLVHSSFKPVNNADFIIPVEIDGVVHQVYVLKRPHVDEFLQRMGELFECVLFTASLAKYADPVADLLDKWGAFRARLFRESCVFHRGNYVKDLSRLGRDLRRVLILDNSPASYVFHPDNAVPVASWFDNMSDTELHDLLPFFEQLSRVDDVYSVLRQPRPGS
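Test system: SCP-1 phosphatase catalytic domain, residues 76-261; measured by: colorimetric phosphate reagent with accelerator and stabiliser, absorbance at 630 nm; timing: enzyme reaction 45 min at room temperature, colour 5 min, stabilisation 30 min; also added: Phosphorylated 17-residue peptide substrate; compound dosing: one concentration, 20 µM, with 1.0% DMSO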
STEP inh: inhibitors of human striatal-enriched phosphatase STEP; P54829; recombinant STEP, OMFP fluorogenic substrate, fluorescence; inhibition, % at 20 µM; 0.25% of 360,000 active; AID 588621;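 active means inhibition at 20 µM, scaled per plate between control wells, above about 37%, limit read from the data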;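 further: 0% = DMSO with enzyme and substrate and 100% = substrate only without enzyme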
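System: STEP phosphatase, cell-free reaction; Buffer or medium: Bis-Tris pH 6.0 buffer with DTT, detergent; Incubation: 20 min at room temperature, dark; Measured by: fluorescence, 480/540 nm.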
SUMO1 PPI mod: alters human SUMO1 binding to SIM partners | P63165 | SUMO1 binding to a labelled peptide, TR-FRET, 1 h | inhibition, % at 20 µM | 0.33% of 360,000 active; in the data active means inhibition above about 37%
Target sequence (P63165 whole entry, looked up): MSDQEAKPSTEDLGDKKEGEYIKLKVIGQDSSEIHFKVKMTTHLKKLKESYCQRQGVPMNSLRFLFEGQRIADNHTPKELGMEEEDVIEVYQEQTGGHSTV
LMPTP inh: LMPTP (human) inhibition | recombinant LMPTP-A, OMFP fluorogenic substrate, fluorescence intensity | AID 651560 | P24666 | 0.22% of 360,000 active | inhibition, % at 20 µM;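 active means compounds that cut the enzyme signal by at least half of the control window in the single-dose screen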;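 further: plate controls were DMSO wells with enzyme plus substrate for no effect and substrate without enzyme for full effect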
Target sequence (P24666 whole entry, looked up): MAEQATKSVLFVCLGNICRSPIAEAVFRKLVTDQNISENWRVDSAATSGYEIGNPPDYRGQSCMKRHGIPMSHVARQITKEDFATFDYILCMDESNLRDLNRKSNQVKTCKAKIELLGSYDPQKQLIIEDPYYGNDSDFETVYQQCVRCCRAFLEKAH
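Test system – LMPTP-A phosphatase enzyme · Quantity – 0.625 nM LMPTP-A final · Reagent – OMFP substrate, 400 µM final · Dosing – one test concentration per compound, 20 µM, with 3% DMSO overall · Timing – 50 min enzyme reaction at room temperature, protected from light · Detection – fluorescence intensity · Controls – substrate-only low control, DMSO enzyme-plus-substrate high control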
Beacon interf DR: shows spectral interference in the DNMT1 beacon assay. shares compounds with DNMT1 block. molecular beacon fluorescence, spectral interference counter-screen. IC50, µM. 200 tested, under 10 active. AID 602382; call rule not given here
DNMT1 inh conf: DNMT1 inhibition confirmation, single concentration; inhibition, % at 10 µM; AID 602385; shares compounds with DNMT1 block; 8% of 2,300 active; DNMT1 molecular beacon HinP1I cleavage, fluorescence;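 active means average inhibition of at least 30% in the single-concentration confirmation test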
DNMT1 interf: shows spectral interference in the DNMT1 beacon assay | shares compounds with DNMT1 block | DNMT1 molecular beacon spectral interference counterscreen, fluorescence 485/520 | activation (fluorescence interference), % at 10 µM | 1% of 2,300 active;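 active means activation of at least 30% at 10 µM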;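 further: DNMT1 catalytic domain with a HinP1I cleavage step and a FAM/dabcyl DNA beacon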
* hit, by the source's call; nt = no result given. Shown are actives, neighbours in structure and some others; about 1.7% of the full set was active somewhere.

SMILES | DNMT1 block | Scp1 inh | STEP inh | SUMO1 PPI mod | LMPTP inh | DNMT1 inh conf | DNMT1 interf | others
CCn1c(CNC(=O)COc2ccc(C(C)C)cc2)nnc1SCC(=O)Nc1ccc(F)cc1 | 0.5 | -4.6 | -1.2 | -3.5 | 0.2 | nt | nt
Cc1cc(C)cc(OCC(=O)Nc2nc(-c3cccnc3)cs2)c1 | 6.7 | 4.0 | 35.4 | -2.6 | -1.5 | nt | nt
O=C(CN1C(=O)S/C(=C\c2ccc(-c3cc(C(=O)O)ccc3Cl)o2)C1=O)Nc1ccc2c(c1)OCO2 | 96.5* | nt | 90.5* | 113.9* | 74.1* | 21.6 | -12.8 | Beacon interf DR=>99
CCCOC1(NC(=O)c2ccccc2)C(C)=CC(=O)C=C1C | 0.8 | -6.0 | -0.1 | 3.8 | 0.3 | nt | nt
CC1(C)CCCN(C(=O)c2coc(=O)c(Br)c2)C1 | 87.0* | 95.9* | 96.9* | 2.6 | 53.8* | 103.4* | -4.3 | Beacon interf DR=>99
Cc1nn(C)c(C)c1NS(=O)(=O)c1c(C)n[nH]c1C | 8.5 | -9.6 | -4.0 | 2.0 | -1.3 | nt | nt
CCCCCCSc1ccc(-c2nc3ccc(Cl)cn3c2NCCCC)cc1OC | 78.9* | 5.0 | -2.0 | -1.0 | 2.2 | 0.9 | 1.9
CCc1cccc(OCCCCN(CC)CC)c1 | 54.9* | -4.7 | 0.0 | 1.2 | 0.2 | 4.0 | 4.8
O=C(Nc1nnc(-c2ccccc2)s1)c1ccc(F)cc1 | 71.9* | -2.5 | -1.0 | -2.0 | -1.1 | 2.0 | 0.5
CCn1c(CC(=O)Nc2ccccc2F)nnc1SCC(=O)N1CCN(c2ccccc2)CC1 | 76.9* | -6.4 | 0.5 | -2.1 | -1.4 | 1.3 | 1.2
CC(Sc1nc2ccc(C(=O)c3ccccc3)cc2[nH]1)C(=O)O (stereo not drawn) | 81.3* | -1.8 | -3.8 | 6.8 | -1.4 | -1.2 | 1.0
COc1ccc(/C=C2\SC(=N)N(c3nccs3)C2=O)cc1OC | -0.3 | -3.2 | -2.7 | 8.6 | 1.4 | nt | nt
Cc1ccc(C(=O)O)cc1NC(=S)NC(=O)c1ccc([N+](=O)[O-])c(C)c1 | 1.4 | -8.8 | -2.6 | -21.0 | 0.8 | nt | nt
O=C1CCCC(O)=C1C(C#Cc1ccccc1)C1=C(O)CCCC1=O | -6.0 | 0.4 | 2.7 | -3.4 | 1.9 | nt | nt
CN(C)C(=O)CSc1nc2cc(S(=O)(=O)N3CCOCC3)ccc2o1 | -1.3 | -18.1 | 5.3 | 0.4 | 0.5 | nt | nt
COc1ccc(NC(=O)Cc2nnc(SCC(=O)NC3CCCCC3)n2C)cc1 | 2.5 | -2.3 | -0.6 | 3.9 | -0.2 | nt | nt
O=C(NCCc1ccc(Cl)cc1Cl)C1=CC=CN2CCS(=O)(=O)N=C12 | 4.3 | 3.2 | 1.3 | -3.2 | -0.5 | nt | nt
COc1ccc(-c2nc(CCNC(=O)c3ccco3)cs2)cc1OC | 83.5* | -0.3 | -1.0 | -4.2 | 17.0 | -0.1 | 1.5
COc1cccc(Nc2c([N+](=O)[O-])cncc2[N+](=O)[O-])c1 | 2.2 | 0.1 | 0.5 | -45.0 | -1.7 | nt | nt
Cc1ccsc1C(=O)C1CCCN(Cc2cccn2-c2ccc(Cl)cn2)C1 (stereo not drawn) | 112.7* | 26.3 | 3.2 | -1.3 | 1.0 | 0.5 | -2.0
Cc1ccc(NC(=O)CN2C(=O)S/C(=C\c3cccn3-c3cccc(C(=O)O)c3)C2=O)c(C)c1 | 85.5* | 83.9* | 70.7* | 9.2 | 48.0 | 69.4* | -5.1 | Beacon interf DR=>99
O=C(COC(=O)/C=C/c1ccccc1[N+](=O)[O-])NC1CC1 | 50.2* | -4.9 | -4.0 | -23.1 | -2.6 | 6.6 | 11.2
CC1CN(C(=O)/C=C/c2ccc(SC(F)F)cc2)CC(C)O1 (stereo not drawn) | 0.8 | -6.0 | 0.0 | -16.2 | -1.0 | nt | nt
COC(=O)c1cc(C#N)c(=O)[nH]c1C | 88.7* | -4.0 | 1.1 | -2.1 | -1.4 | 6.5 | 5.0
O=C(/C=C/c1ccc(Br)cc1)c1ccc(NC(=O)c2ccco2)cc1 | 87.7* | 22.1 | 6.2 | 2.1 | 38.6 | 0.9 | -4.8
SMILES | DNMT1 block | Scp1 inh | STEP inh | SUMO1 PPI mod | LMPTP inh | DNMT1 inh conf | DNMT1 interf | others
COc1ccccc1CNC(=O)/C=C/c1ccc(Br)o1 | 90.7* | -0.7 | 4.9 | 72.2* | 46.0 | 4.8 | -0.6
Cc1cc(C)c(C)c(S(=O)(=O)N2CCN(c3ncnc4ccccc34)CC2)c1C | 74.8* | 5.4 | 5.6 | 6.8 | 8.7 | 0.4 | 2.3
COCCN1C[C@@H](CO)O[C@@H](n2cnc3c(NC4CCCC4)ncnc32)C1 | 4.2 | nt | 0.3 | 0.4 | -3.1 | nt | nt
COC(=O)CNC(=O)CCc1nnc(C2(c3ccc(Cl)cc3)CCC2)o1 | 58.2* | 0.9 | -0.9 | 10.0 | -1.1 | 1.7 | -1.2
CCOC(=O)N1CCN(CCC(=O)Nc2ccc(C)c(Br)c2)CC1 | -1.0 | -12.3 | -5.6 | 2.8 | -1.0 | nt | nt
Cc1onc(-c2c(Cl)cccc2Cl)c1NC(=O)NC1CCSC1 (stereo not drawn) | -5.3 | -13.3 | -2.5 | -0.3 | -2.3 | nt | nt
Cc1cccc(NC(=O)c2cc3c(=O)n4ccccc4nc3n(CC(C)C)c2=N)c1 | 62.1* | 9.2 | 1.0 | -1.3 | 1.1 | 0.6 | 2.3
Cc1nc2sc3c(c2c(=O)[nH]1)CCC3 | 0.1 | 0.3 | -1.8 | 0.5 | -3.0 | nt | nt
C=CCN1C(=O)/C(=C\C(C)=C\c2ccccc2)SC1=S | 9.6 | 5.5 | 0.6 | -5.0 | -0.6 | nt | nt
COc1ccc(NC(=O)NC2(C(=O)N3CCOCC3)CCCCC2)cc1 | 53.9* | -9.3 | -1.0 | 5.1 | -0.2 | 0.6 | -2.8
Cc1ccc(S(=O)(=O)N2[C@@H](c3ccc(C(C)(C)C)cc3)C(C(=O)O)=CC[C@H]2c2ccc(C(C)C)cc2)cc1 | 58.2* | 8.2 | 1.7 | 30.6 | 3.8 | 52.0* | -12.5 | Beacon interf DR=>99
COc1cc(/C=C2\C(=O)N(c3ccc(NC(C)=O)cc3)N=C2c2ccccc2)ccc1O | -4.0 | -0.7 | 5.2 | -4.7 | 2.3 | nt | nt
